The text below walks through data of ChEMBL document CHEMBL4257575, “Discovery of Novel Flavonoid Dimers To Reverse Multidrug Resistance Protein 1 (MRP1, ABCC1) Mediated Drug Resistance in Cancers Using a High Throughput Platform with "Click Chemistry"” (J Med Chem, 2018).

Structures are written as SMILES.

The target of this data set is Multidrug resistance-associated protein 1 (Homo sapiens, UniProt P33527). The experiment in a line: Inhibition of MRP1 in human 2008/MRP1 cells assessed as potentiation of doxorubicin-induced cytotoxicity by measuring cell survival at 2 uM after 5 days by MTS assay relative to control. The settings on record: 120 h. The format is cell-based. The gist of the method: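 2008/MRP1 cells (retroviral human MRP1 transfectant; RPMI 1640, 10% FBS) at 4,000 per well, with 100 nM doxorubicin plus crude, unpurified click products in DMSO: 2 µM in the primary screen, 1 µM in the secondary. Incubated 5 days at 37 °C. MTS/PMS added for 2 h at 37 °C, absorbance read at 490 nm. % survival is relative to wells without DOX or product. Run in triplicate, at least three experiments.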
Chain of Multidrug resistance-associated protein 1 (P33527 whole entry): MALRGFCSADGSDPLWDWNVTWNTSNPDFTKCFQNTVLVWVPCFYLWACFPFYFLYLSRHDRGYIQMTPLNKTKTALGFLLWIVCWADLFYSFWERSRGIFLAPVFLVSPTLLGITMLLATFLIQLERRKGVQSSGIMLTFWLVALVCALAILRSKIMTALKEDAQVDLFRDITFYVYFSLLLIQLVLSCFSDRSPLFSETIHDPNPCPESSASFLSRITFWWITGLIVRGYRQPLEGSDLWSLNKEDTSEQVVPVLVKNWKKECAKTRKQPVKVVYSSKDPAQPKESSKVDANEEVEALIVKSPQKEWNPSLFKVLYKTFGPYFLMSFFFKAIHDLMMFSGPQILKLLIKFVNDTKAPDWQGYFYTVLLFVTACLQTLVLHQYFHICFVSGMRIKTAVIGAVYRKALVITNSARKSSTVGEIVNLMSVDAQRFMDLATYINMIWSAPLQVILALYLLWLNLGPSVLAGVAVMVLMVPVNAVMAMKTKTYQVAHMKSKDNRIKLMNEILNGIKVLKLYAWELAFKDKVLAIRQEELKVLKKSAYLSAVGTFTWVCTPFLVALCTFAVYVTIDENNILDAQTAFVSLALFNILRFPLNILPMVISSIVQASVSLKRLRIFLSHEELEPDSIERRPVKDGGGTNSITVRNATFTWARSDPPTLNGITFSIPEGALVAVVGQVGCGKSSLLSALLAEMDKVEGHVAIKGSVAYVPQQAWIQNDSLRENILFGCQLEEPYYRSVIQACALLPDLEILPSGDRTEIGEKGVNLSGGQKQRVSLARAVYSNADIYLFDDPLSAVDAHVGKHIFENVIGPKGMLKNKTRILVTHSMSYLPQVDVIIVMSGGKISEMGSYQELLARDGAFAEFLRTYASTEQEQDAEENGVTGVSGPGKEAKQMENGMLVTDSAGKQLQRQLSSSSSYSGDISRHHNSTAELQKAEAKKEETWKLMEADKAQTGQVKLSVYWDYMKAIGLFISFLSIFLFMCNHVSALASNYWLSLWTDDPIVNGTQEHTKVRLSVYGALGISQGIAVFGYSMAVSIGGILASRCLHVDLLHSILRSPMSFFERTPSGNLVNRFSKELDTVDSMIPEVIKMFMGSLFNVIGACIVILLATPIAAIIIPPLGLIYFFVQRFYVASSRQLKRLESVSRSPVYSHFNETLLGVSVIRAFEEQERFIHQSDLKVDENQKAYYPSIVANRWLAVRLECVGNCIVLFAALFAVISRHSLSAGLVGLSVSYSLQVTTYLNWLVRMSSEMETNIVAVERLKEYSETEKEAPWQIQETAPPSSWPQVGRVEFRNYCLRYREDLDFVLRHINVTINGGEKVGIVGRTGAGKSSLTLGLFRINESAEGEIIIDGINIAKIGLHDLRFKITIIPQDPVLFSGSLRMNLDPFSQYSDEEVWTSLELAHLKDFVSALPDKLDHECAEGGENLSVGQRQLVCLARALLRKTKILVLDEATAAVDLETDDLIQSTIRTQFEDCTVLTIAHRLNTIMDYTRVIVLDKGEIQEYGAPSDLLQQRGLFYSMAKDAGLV
In general terms: Formazan colour is commonly taken as a measure of viable cells.

In the case of `O=c1c(OCc2ccccc2)c(-c2ccc(OCCOCCn3cc(-c4cccc(-c5cn(CCOCCOc6ccc(-c7oc8ccccc8c(=O)c7OCc7ccccc7)cc6)nn5)c4)nn3)cc2)oc2ccccc12`, the Survival is recorded as 87%.

For `O=c1c(OCc2ccccc2)c(-c2ccc(OCCOCCOCCn3cc(CN(Cc4ccccc4)Cc4cn(CCOCCOCCOc5ccc(-c6oc7ccccc7c(=O)c6OCc6ccccc6)cc5)nn4)nn3)cc2)oc2ccccc12`, the Survival came out at 87%.

Turning to `Cc1ccc2oc(-c3ccc(OCCOCCOCCn4cc(CCN5C(=O)c6ccccc6C5=O)nn4)cc3)cc(=O)c2c1`, the Survival turned out to be 81%.

On to `[N-]=[N+]=NCCOCCOCCOc1ccc(-c2oc3ccccc3c(=O)c2OCc2ccccc2)cc1`, for which the Survival worked out at 74%.

As for `O=c1[nH]c(-c2ccc(OCCCc3cn(CCOCCOCCOc4ccc(-c5cc(=O)c6ccccc6o5)cc4)nn3)cc2)nc2ccccc12`, the Survival was determined as 76%.

For `O=c1cc(-c2ccc(OCCOCCn3cc(CN(Cc4ccccc4)Cc4cn(CCOCCOc5ccc(-c6cc(=O)c7cc(F)ccc7o6)cc5)nn4)nn3)cc2)oc2ccc(F)cc12`, the Survival was 70%.

Consider `C#CCCCOc1ccc(-c2cc(=O)c3c(OCc4ccccc4)cc(OCOC)cc3o2)cc1`, for which the Survival was found to be 67%.

Turning to `O=c1cc(-c2ccccc2)oc2cc(OCCCCc3cn(CCOCCOCCOc4ccc5c(=O)cc(-c6ccccc6)oc5c4)nn3)ccc12`, the Survival amounted to 61%.

As to `O=c1cc(-c2ccccc2)oc2cc(OCCOCCn3cc(CCCOc4ccc(-c5cc(=O)c6cc(F)ccc6o5)cc4)nn3)ccc12`, the Survival came to 111%.

Regarding `O=c1c(OCc2ccccc2)c(-c2cccc(OCCOCCn3cc(CN(Cc4ccccc4)Cc4cn(CCOCCOc5cccc(-c6oc7ccccc7c(=O)c6OCc6ccccc6)c5)nn4)nn3)c2)oc2ccccc12`, the Survival is given as 87%.

Take `CCc1ccc(O)c(C(=O)/C=C/c2ccc(OCCCCc3cn(CCOCCOc4ccc5c(=O)cc(-c6ccccc6)oc5c4)nn3)cc2)c1`: the Survival was 68%.

On to `O=c1cc(-c2ccccc2)oc2cc(OCCN(Cc3ccccc3)Cc3cn(CCOCCOc4cccc(-c5oc6ccccc6c(=O)c5OCc5ccccc5)c4)nn3)ccc12`, for which the Survival is 73%.

As to `O=c1cc(-c2ccc(OCCCc3cn(CCOCCOCCOc4ccc(-c5cc(=O)c6ccccc6o5)cc4)nn3)cc2)oc2ccccc12`, the Survival is given as 56%.

Take `O=c1cc(-c2ccccc2)oc2cc(OCCCCc3cn(CCOCCOCCOc4ccc(-c5oc6ccccc6c(=O)c5OCc5ccccc5)cc4)nn3)ccc12`: the Survival is listed as 63%.

For the compound `Cc1ccc(C(=O)/C=C/c2ccc(OCCCCc3cn(CCOc4cccc5c(=O)cc(-c6ccccc6)oc45)nn3)cc2)c(O)c1`, the Survival was found to be 75%.

As to `CCc1ccc(O)c(C(=O)/C=C/c2ccc(OCCCCc3cn(CCOCCOc4ccc(-c5cc(=O)c6cc(F)ccc6o5)cc4)nn3)cc2)c1`, the Survival came out at 80%.

As to `O=c1cc(-c2ccccc2)oc2cc(OCCN(Cc3ccccc3)Cc3cn(CCOc4cccc5c(=O)cc(-c6ccccc6)oc45)nn3)ccc12`, the Survival is reported as 80%.

Take `O=c1[nH]c(-c2ccc(OCCCc3cn(CCOCCOc4ccc(-c5cc(=O)c6cc(F)ccc6o5)cc4)nn3)cc2)nc2ccccc12`: the Survival was found to be 76%.

`C#CCCCCOc1ccc(/C=C/C(=O)c2cc(CC)ccc2O)cc1`: the Survival was 103%.

Consider `COCOc1cc(OCc2ccccc2)c2c(=O)cc(-c3ccc(OCCCc4cn(CCOCCOCCOc5ccc6c(=O)cc(-c7ccccc7)oc6c5)nn4)cc3)oc2c1`, for which the Survival amounted to 76%.

Take `O=c1cc(-c2ccccc2)oc2cc(OCCOCCOCCn3cc(CN(Cc4ccccc4)Cc4cn(CCOCCOCCOc5ccc6c(=O)cc(-c7ccccc7)oc6c5)nn4)nn3)ccc12`: the Survival was 74%.

`CN(CCN(C)Cc1cn(CCOCCOc2ccc3oc(-c4ccccc4)cc(=O)c3c2)nn1)Cc1cn(CCOCCOc2ccc3c(=O)cc(-c4ccccc4)oc3c2)nn1`: the Survival was 99%.

As for `Cc1ccc2oc(-c3ccc(OCCCCc4cn(CCOCCOc5ccc(-c6oc7ccccc7c(=O)c6OCc6ccccc6)cc5)nn4)cc3)cc(=O)c2c1`, the Survival worked out at 73%.

As for `Cc1ccc2oc(-c3ccc(OCCOCCOCCn4cc(CN(CCOc5ccc6c(=O)cc(-c7ccccc7)oc6c5)Cc5ccccc5)nn4)cc3)cc(=O)c2c1`, the Survival worked out at 53%.

On to `O=c1cc(-c2ccc(OCCCc3cn(CCOc4cccc5c(=O)cc(-c6ccccc6)oc45)nn3)cc2)oc2ccccc12`, for which the Survival was 69%.

With `CN(CCN(C)Cc1cn(CCOCCOc2ccc(-c3cc(=O)c4cc(F)ccc4o3)cc2)nn1)Cc1cn(CCOCCOc2ccc(-c3cc(=O)c4cc(F)ccc4o3)cc2)nn1`, the Survival worked out at 73%.

Turning to `O=c1c(OCc2ccccc2)c(-c2ccc(OCCOCCn3cc(CN(Cc4cn(CCOCCOc5ccc(-c6oc7ccccc7c(=O)c6OCc6ccccc6)cc5)nn4)Cc4cn(CCOCCOc5ccc(-c6oc7ccccc7c(=O)c6OCc6ccccc6)cc5)nn4)nn3)cc2)oc2ccccc12`, the Survival turned out to be 77%.

Consider `Cc1ccc(O)c(C(=O)/C=C/c2ccc(OCCCCc3cn(CCOCCOc4ccc(-c5cc(=O)c6ccccc6o5)cc4)nn3)cc2)c1`, for which the Survival is on record as 60%.

In the case of `O=C(/C=C/c1ccc(OCCCCc2cn(CCOCCOc3ccc4c(=O)cc(-c5ccccc5)oc4c3)nn2)cc1)c1ccccc1O`, the Survival was determined as 58%.

`O=c1cc(-c2ccccc2)oc2cc(OCCOCCOCCn3cc(-c4cccc(-c5cn(CCOCCOCCOc6ccc7c(=O)cc(-c8ccccc8)oc7c6)nn5)c4)nn3)ccc12`: the Survival is recorded as 74%.

Regarding `O=c1cc(-c2ccccc2)oc2cc(OCCOCCn3cc(-c4cccc(-c5cn(CCOCCOc6ccc7oc(-c8ccccc8)cc(=O)c7c6)nn5)c4)nn3)ccc12`, the Survival is 76%.

`[N-]=[N+]=NCCOCCOc1ccc(-c2oc3ccccc3c(=O)c2OCc2ccccc2)cc1`: the Survival was determined as 72%.

With `O=c1cc(-c2ccc(OCCOCCOCCn3cc(CNc4ccccc4)nn3)cc2)oc2ccc(F)cc12`, the Survival is given as 90%.

Regarding `O=c1cc(-c2ccc(OCCOCCOCCn3cc(-c4ccc(-c5cn(CCOCCOCCOc6ccc(-c7cc(=O)c8ccccc8o7)cc6)nn5)cc4)nn3)cc2)oc2ccccc12`, the Survival worked out at 83%.

As for `O=Cc1ccc(OCCCCc2cn(CCOCCOCCOc3ccc(-c4cc(=O)c5ccccc5o4)cc3)nn2)cc1`, the Survival turned out to be 70%.

In the case of `COc1cccc(COc2c(-c3ccc(OCCOCCn4cc(CCCCOc5ccc(/C=C/C(=O)c6ccc(C)cc6O)cc5)nn4)cc3)oc3ccccc3c2=O)c1`, the Survival turned out to be 78%.

For `O=C(/C=C/c1ccc(OCCCCc2cn(CCOCCOc3cccc(-c4oc5ccccc5c(=O)c4OCc4ccccc4)c3)nn2)cc1)c1ccccc1O`, the Survival worked out at 83%.

As to `Cc1ccc2oc(-c3ccc(OCCOCCOCCn4cc(CN(C)CCN(C)Cc5cn(CCOCCOCCOc6ccc(-c7cc(=O)c8cc(C)ccc8o7)cc6)nn5)nn4)cc3)cc(=O)c2c1`, the Survival stood at 76%.

For the compound `Cc1ccc2oc(-c3ccc(OCCOCCOCCn4cc(-c5cccc(-c6cn(CCOCCOCCOc7ccc(-c8cc(=O)c9cc(C)ccc9o8)cc7)nn6)c5)nn4)cc3)cc(=O)c2c1`, the Survival is 77%.

Turning to `COc1cccc(COc2c(-c3ccc(OCCCCc4cn(CCOCCOCCOc5ccc6c(=O)cc(-c7ccccc7)oc6c5)nn4)cc3)oc3ccccc3c2=O)c1`, the Survival is 78%.

On to `O=c1c(OCc2ccccc2)c(-c2ccc(OCCOCCOCCn3cc(CNc4ccccc4)nn3)cc2)oc2ccccc12`, for which the Survival is on record as 87%.

As to `O=c1cc(-c2ccccc2)oc2cc(OCCCc3cn(CCOCCOc4ccc(-c5oc6ccccc6c(=O)c5OCc5ccccc5)cc4)nn3)ccc12`, the Survival is listed as 51%.

Regarding `C#CCCCCOc1ccc(/C=C/C(=O)c2ccccc2O)cc1`, the Survival is 102%.

`O=C(/C=C/c1ccc(OCCCCc2cn(CCOCCOCCOc3ccc(-c4cc(=O)c5cc(F)ccc5o4)cc3)nn2)cc1)c1ccc(F)cc1O`: the Survival came to 53%.

Consider `O=c1cc(-c2ccccc2)oc2cc(OCCn3cc(CN4CCN(Cc5cn(CCOc6ccc7occ(-c8ccccc8)c(=O)c7c6)nn5)CC4)nn3)ccc12`, for which the Survival was found to be 93%.

In the case of `O=c1c(OCc2ccccc2)c(-c2ccc(OCCOCCOCCn3cc(-c4cccc(-c5cn(CCOCCOCCOc6ccc(-c7oc8ccccc8c(=O)c7OCc7ccccc7)cc6)nn5)c4)nn3)cc2)oc2ccccc12`, the Survival is reported as 80%.

`[N-]=[N+]=NCCOCCOc1ccc(-c2cc(=O)c3ccccc3o2)cc1`: the Survival came out at 78%.

As for `O=c1cc(-c2ccc(OCCOCCn3cc(-c4cccc(-c5cn(CCOCCOc6ccc(-c7cc(=O)c8ccccc8o7)cc6)nn5)c4)nn3)cc2)oc2ccccc12`, the Survival was 79%.

`O=C(/C=C/c1ccc(OCCCCc2cn(CCOc3cccc4c(=O)cc(-c5ccccc5)oc34)nn2)cc1)c1ccccc1O`: the Survival was 85%.

For the compound `O=c1cc(-c2ccccc2)oc2cc(OCCOCc3cn(CCOCCOc4ccc(-c5cc(=O)c6cc(F)ccc6o5)cc4)nn3)ccc12`, the Survival is 54%.

As for `O=C(/C=C/c1ccc(OCCCCc2cn(CCOc3cccc4c(=O)cc(-c5ccccc5)oc34)nn2)cc1)c1ccc(F)cc1O`, the Survival amounted to 73%.

`O=C1c2ccccc2C(=O)N1CCc1cn(CCOCCOc2cccc(-c3oc4ccccc4c(=O)c3OCc3ccccc3)c2)nn1`: the Survival is 62%.

As to `O=c1[nH]c(-c2ccc(OCCCc3cn(CCOCCOc4cccc(-c5oc6ccccc6c(=O)c5OCc5ccccc5)c4)nn3)cc2)nc2ccccc12`, the Survival is reported as 67%.

Regarding `COc1cccc(COc2c(-c3ccc(OCCOCCN=[N+]=[N-])cc3)oc3ccccc3c2=O)c1`, the Survival came to 57%.

For `Cc1ccc(O)c(C(=O)/C=C/c2ccc(OCCCCc3cn(CCOCCOc4ccc(-c5cc(=O)c6cc(F)ccc6o5)cc4)nn3)cc2)c1`, the Survival was determined as 82%.

As for `O=c1cc(-c2ccc(OCCOCCOCCn3cc(COCCOc4ccc5c(=O)cc(-c6ccccc6)oc5c4)nn3)cc2)oc2ccccc12`, the Survival is 59%.
